This is a sample that favours compounds with a hit; in the whole collection about 2.6% have one here.
PRMT1 FP inh: PRMT1 methyltransferase inhibitors, primary screen, biochemical, fluorescence polarization. recombinant PRMT1, activity-based probe fluorescence polarization. inhibition, % at 2.79 µM. 1.3% of 370,000 active;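 active means inhibition above about 21% made by adding two undisclosed values, limit read from the data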
HTRA1 inhibitor: HTRA1 serine protease inhibitors, primary screen, biochemical, fluorescence polarization, HTS. Q92743. recombinant HTRA1, FP-rhodamine activity-based probe. inhibition, % at 5.96 µM. 0.5% of 340,000 active. AID 504803, 2011; in the data active means inhibition above about 36%;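 further: 0% = enzyme with DMSO and 100% = wells lacking enzyme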
ABHD4 inh: ABHD4 inhibitors, primary screen, biochemical, fluorescence polarization, mouse. (Lyso)-N-acylphosphatidylethanolamine lipase (Mus musculus), Q8VD66. purified mABHD4, FP-Rh probe fluorescence polarization. inhibition, % at 8.92 µM. 0.54% of 370,000 active. AID 720543, 2013;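 active means inhibition exceeding the mean over every tested compound plus 3 SD, cut at about 30% in these data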;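 further: 0% = plate median of compound wells and 100% = S159A mutant with DMSO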
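Doses – 8.92 µM, single dose · Material – wild-type mouse ABHD4 protein · Replication – single well per compound (singlicate) · Measure – percent inhibition of probe binding, normalized to plate controls · Schedule – 45 min compound pre-incubation plus 60 min probe step, 25 °C · Detection – fluorescence polarization with parallel and perpendicular emission, 525/598 nm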
TCR-CD3 inh: inhibitors of human TCR-CD3 interaction, primary screen, biochemical, fluorescence, TAMRA-labeled TCR probe; T-cell receptor (TCR); inhibition, % at 9.4 µM; 0.37% of 360,000 active; AID 651800, 2012; in the data active means inhibition above about 19%;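 further: recombinant mutant TCR 2C K166C tagged with TAMRA read by polarization; 0% = receptor in buffer alone and 100% = receptor with positive control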
SIAE inh: human SIAE inhibitors, primary screen, biochemical, fluorescence polarization, FP-Rh probe, 1536-well HTS. Sialate O-acetylesterase (Homo sapiens), Q9HAT2. SIAE FP-Rh probe binding. inhibition, % at 9.66 µM. 0.69% of 370,000 active;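 active means inhibition above a cutoff: mean of compounds within the control limits plus 3 SD of those, cut at about 17% in these data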;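 further: 0% = plate median of compound wells and 100% = probe without SIAE protein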
Target sequence (Q9HAT2 whole entry, looked up): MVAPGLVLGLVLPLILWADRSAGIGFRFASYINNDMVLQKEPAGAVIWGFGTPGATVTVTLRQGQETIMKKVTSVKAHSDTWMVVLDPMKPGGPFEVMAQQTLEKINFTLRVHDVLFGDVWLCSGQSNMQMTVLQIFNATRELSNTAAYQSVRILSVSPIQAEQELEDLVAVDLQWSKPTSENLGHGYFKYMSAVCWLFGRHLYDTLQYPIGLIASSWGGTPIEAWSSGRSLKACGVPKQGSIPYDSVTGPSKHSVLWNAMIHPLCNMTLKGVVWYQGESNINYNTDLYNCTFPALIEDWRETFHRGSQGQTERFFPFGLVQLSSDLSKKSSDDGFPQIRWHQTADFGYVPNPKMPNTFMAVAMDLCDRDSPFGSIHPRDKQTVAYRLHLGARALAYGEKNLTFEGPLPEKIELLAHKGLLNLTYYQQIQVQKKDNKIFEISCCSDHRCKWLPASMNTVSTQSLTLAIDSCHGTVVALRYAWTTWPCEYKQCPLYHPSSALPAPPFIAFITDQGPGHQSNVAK
Active calls of the source: *; / = no result given.

SMILES	PRMT1 FP inh	HTRA1 inhibitor	ABHD4 inh	TCR-CD3 inh	SIAE inh
CCCCN(CC)CCNC(=O)c1cn(CCOC)c(=O)c2c1c1ccccc1n2C	4	7	1	1	5
CCOC(=O)CC[C@@H]1CC[C@]2(CCCN(Cc3cccs3)C2)O1	-3	/	3	/	3
O=C(Nc1cccc(F)c1)/C(=C\c1ccco1)NC(=O)c1ccco1	24*	-4	12	3	2
O=C(N/N=C/c1sc(=O)[nH]c1-[n+]1ccccc1)c1ccccc1[O-]	-1	7	9	3	8
CCC[C@H]1[C@@H](NC(=O)C(c2ccccc2)c2ccccc2)CC[C@@]23CCCN2C(=O)CCC[C@@H]13	-5	/	-1	/	-2
CCC(NC(=O)c1ccc2c(c1)c(C)c(C)n2Cc1ccc(-c2ccccc2C#N)cc1)c1ccccc1 (stereo not given)	2	/	-42	/	-9
O=C(N/N=C/c1cc(Cl)cc(Cl)c1O)c1ccncc1	24*	-9	12	-1	4
CCCCCCCN(C(=O)CCl)c1ccccc1C	47*	-1	-3	-3	2
NC(=O)c1ccc(NC(=O)CSC(=O)c2ccccc2)cc1	36*	12	-2	4	-5
Cc1nn(Cc2ccc(Cl)cc2Cl)c(C)c1NC(=O)CCl	2	-1	-2	-3	-5
CCC(NC(=O)c1ccc2c(ccn2Cc2cccc(-c3ccccc3C(=O)O)c2)c1)c1ccccc1 (stereo not given)	12	/	-51	/	-11
Cc1ccc(NC(=O)CSc2ncnc3ccccc23)cc1S(=O)(=O)N1CCCCC1	23*	-23	-18	5	-37
COc1ccc(N2CCN(C(=O)COCC(=O)O)CC2)cc1	1	5	6	6	-4
N#Cc1sc2nc(-c3ccccc3)cc(-c3ccco3)c2c1N	3	43*	15	-2	8
Cc1ccccc1OCCCN1CCC(C(O)(c2ccccc2)c2ccccc2)CC1	-2	/	13	-3	6
COc1ccc(S(=O)(=O)N(C)C[C@H]2Oc3ccc(NC(=O)Nc4ccc5c(c4)OCO5)cc3CC(=O)N([C@@H](C)CO)C[C@@H]2C)cc1	1	-6	-1	-5	18*
Cc1ccc(OCC(=O)c2cc(C)c(C)cc2C)c([N+](=O)[O-])n1	24*	1	0	-5	-1
C[C@H](CCCCC1(C)OCCO1)CCC(=O)N(c1ccccc1)c1ccccc1	2	/	-7	/	1
Cc1ccccc1-n1sc2cc(F)ccc2c1=O	88*	0	15	2	5
CCOC(=O)c1c(C)c(C(=O)NCCc2ccccc2)c(C)n1C	0	2	-4	5	3
CCCOC(=O)c1ccc(NC(=O)CCOc2ccccc2)cc1	-4	-20	-9	8	-3
COc1ccc(-c2cn(-c3ccccc3)c(=S)[nH]2)cc1OC	23*	-2	-9	6	-3
COc1cccc(/C=N/NC(=O)c2ccc3nc[nH]c3c2)c1O	3	11	7	-19	-42
CCCCC(=O)Nc1ccc(C(N)=O)cc1	2	-4	1	6	0
Oc1c(CN2CCc3ccccc3C2)cc(Cl)c2cccnc12	/	69*	/	/	/
SMILES	PRMT1 FP inh	HTRA1 inhibitor	ABHD4 inh	TCR-CD3 inh	SIAE inh
COC(=O)C1CN(C2CC2)CCS(=O)(=O)N1Cc1cn(Cc2ccc(C)cc2)nn1 (stereo not given)	-1	/	10	/	10
O=C1/C(=C/c2ccc(O)c([N+](=O)[O-])c2)SC(=S)N1Cc1ccccc1	-3	3	5	1	3
COC(=O)C1=C(C)N=c2s/c(=C/c3ccoc3)c(=O)n2C1c1ccccc1 (stereo not given)	/	-5	/	/	/
CC1=C(C)C(=O)C(N2CCOCC2)=CC1=O	-2	1	12	13	-2
CCOC(=O)C1=C(C)NC(=S)NC1c1ccc(-c2cccc(Cl)c2C)o1 (stereo not given)	22*	-23	-2	-1	2
O=C(CSc1nncc(=O)[nH]1)Nc1cccc([N+](=O)[O-])c1	33*	-1	5	4	0
CCOC(=O)Oc1ccc2c(=O)c(Oc3cc(C)cc(C)c3)coc2c1	-4	49*	-1	-3	3
CC1CCN(c2ccc(S(=O)(=O)N3CCC(C)CC3)cc2N)CC1	-3	-13	-10	-1	-1
CCN1CCC(O)(/C=C/c2ccc(C(C)C)cc2)C(C(=O)/C=C/c2ccc(C(C)C)cc2)C1 (stereo not given)	24*	1	34*	-2	2
O=C1C(=O)c2cccnc2-c2ncccc21	22*	/	1	5	-4
Cc1ccc(C)c(N2CCN(C(=O)c3cc4sccc4n3C)CC2)c1	22*	-20	2	0	7
COC(=O)[C@]12C[C@H](CC(=O)NCc3cccc4ccccc34)C(=O)N(Cc3ccco3)C1=C[C@H](C1CCCC1)O[C@@H]2C	-2	/	-12	/	-5
O=C(NCc1cccnc1)c1cccc(S(=O)(=O)Nc2ccc(F)cc2)c1	2	-4	-3	6	1
Cc1ccc(-c2c(C(=O)O)c(C(=O)O)c3n2CSC3)cc1	24*	7	5	8	-1
COC(=O)NNC(=O)c1ccc(Cl)cc1Cl	-1	1	-16	1	3
O=[N+]([O-])c1cc2oc3c(c2c(C=NCc2ccncc2)c1O)CCCC3	/	50*	/	/	/
O=C(Cc1ccccc1)N1CCC(Oc2cccnc2)CC1	-3	/	0	/	-2
Nc1nc(N)c2cc(Sc3ccc4ccccc4c3)ccc2n1	1	/	20	-7	29*
CCCn1cnc2c(oc3ccccc32)c1=O	0	3	-3	7	1
O=[N+]([O-])c1ccccc1/C=C/C=N/Nc1ccc(S(=O)(=O)Nc2ccc(Cl)cc2)cc1[N+](=O)[O-]	0	3	14	-1	43*
O=C(CSc1nnc(SCc2cccc3ccccc23)s1)c1ccc(F)cc1	-1	/	-4	/	-5
NC(=O)Cn1c(=O)n(Cc2ccco2)c(=O)c2c3c(sc21)CCCCC3	21*	4	4	12	-2
CC1(C)CC(=O)C=C(C2CC2)C1=O	-3	/	0	4	13
CN(C)c1ccc(NC(=O)c2sc(SCC(=O)Nc3nccs3)nc2N)cc1	5	5	18	5	24*
Nc1nc(=S)c2ncn(C3OC(CO)C(O)C3O)c2[nH]1 (stereo not given)	23*	-1	14	17	6
COc1cc(-c2nnc(-c3cccs3)o2)cc(OC)c1OC	0	-3	-5	-4	18*
CCCCCNC(=O)C(C1CC1)n1c(=O)c(-c2ccco2)nc2ccccc21 (stereo not given)	22*	/	6	-1	4
